Structures can show the parent of a compound that is named as a salt.
What was measured:
[1] = tested on: PC-3; experiment: Cytotoxicity against human PC3 cells after 72 hrs by SRB assay; conditions: PC-3, 72 h
[2] = tested on: MGC-803; experiment: Cytotoxicity against human MGC803 cells after 72 hrs by SRB assay; conditions: MGC-803, 72 h
[3] = tested on: HCT-116; experiment: Cytotoxicity against human HCT116 cells after 72 hrs by SRB assay; conditions: HCT-116, 72 h
[4] = tested on: HL-60; experiment: Cytotoxicity against human HL60 cells after 72 hrs by MTT assay; type: functional, cell-based; conditions: HL-60, 72 h
In short: (§1)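 Cells were checked for viability by Trypan blue counting, then plated at 8000 cells/well and exposed to test solution for 72 h. MTT reagents were then added, followed by a further 10 h incubation. Absorbance was read at 570 nm and IC50 reported in μM. Doxorubicin was the positive control.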

[5] = tested on: SH-SY5Y; experiment: Cytotoxicity against human SH-SY5Y cells after 72 hrs by SRB assay
[6] = tested on: K562; experiment: Cytotoxicity against human K562 cells after 72 hrs by MTT assay; type: functional, cell-based; conditions: K562, 72 h
In short: as §1

Row | Compound | IC50 [1] | IC50 [2] | IC50 [3] | IC50 [4] | IC50 [5] | IC50 [6]
1 | CC(C)=C1NC(=O)C(=C2C=CC[C@H](C)O2)C1=O | 11 µM | 22 µM | 12 µM | 6.6 µM | 15 µM | 4.5 µM
2 | CO[C@H](CC(Nc1ccccc1)=C1C(=O)NC(=C(C)C)C1=O)C[C@H](C)O | 13 µM | 19 µM | 11 µM | 2.8 µM | 12 µM | 4.1 µM
3 | CO[C@@H](CC(Nc1ccccc1)=C1C(=O)NC(=C(C)C)C1=O)C[C@H](C)O | > 30 µM | > 30 µM | > 30 µM | > 30 µM | > 30 µM | > 30 µM
4 | CC(C)=C1NC(=O)C(=C(C[C@@H](C[C@H](C)O)Nc2ccccc2)Nc2ccccc2)C1=O | > 30 µM | > 30 µM | > 30 µM | 7.8 µM | > 30 µM | 6.8 µM
5 | CC(C)=C1NC(=O)C(=C(C[C@H](C[C@H](C)O)Nc2ccccc2)Nc2ccccc2)C1=O | 18 µM | > 30 µM | 14 µM | 7.5 µM | > 30 µM | 5.9 µM
6 | COc1cccc2c1C(=O)c1c(O)c3c(c(O)c1C2=O)C[C@@](O)(C(=O)CO)C[C@@H]3O[C@H]1C[C@H](N)[C@H](O)[C@H](C)O1 [DOXORUBICIN HYDROCHLORIDE] | 1 µM |  |  |  |  | 

Reference: ChEMBL document CHEMBL4145647, “Aniline-Tetramic Acids from the Deep-Sea-Derived Fungus Cladosporium sphaerospermum L3P3 Cultured with the HDAC Inhibitor SAHA” (J Nat Prod, 2018)
